According to PMC7115683 (European Journal of Medicinal Chemistry, 2013):

Assays:
Feline herpes virus = assay: Anti-Feline Herpes Virus activity in CRFK cell cultures; format: cell-based; settings: for EC50: CRFK, read-out: EC50 Feline herpes virus
[1] = test system: P. falciparum (CQ^S) D10 strain; assay: In vitro antimalarial activity, parasite lactate dehydrogenase assay, D10 strain; format: cell-based; settings: Plasmodium falciparum, D10, read-out: D10 IC50
[2] = μ-oxo heme binding, UV-visible titration and Job's plot; settings: pH 5.8; association constant, HypSpec
In short: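 UV–visible titration of test compound with μ-oxo heme at pH 5.8, plus Job plot (absorbance ratio A/A0 against mole fraction of test compound). Binding constant (log K) computed with HypSpec.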

[3] = test system: P. falciparum (CQ^R) Dd2 strain; assay: In vitro antimalarial activity, Dd2 strain; format: cell-based, Plasmodium falciparum
[4] = Monomeric heme binding, UV-visible titration and Job's plot; settings: association constant, HypSpec
In short: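 UV–visible titration of test compound with monomeric heme at pH 7.4 (HEPES) and at food-vacuole pH 5.6 (MES), 1 cm cuvette at 25 °C. Association constants (log K) derived from the titration curves by non-linear least-squares fitting in HypSpec.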

[5] = test system: Madin Darby canine kidney (MDCK) cells; settings: 50% cytotoxic concentration, MTS assay
CT DNA [6] = assay: CT DNA binding, fluorescence titration; settings: emission band at 380 nm upon addition of CT DNA
In short: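 Steady-state fluorescence at ambient temperature. Test compound (17.1 μM) in buffered methanol titrated with CT DNA (0.5–150 μM). Excitation 330 nm, emission monitored at 376 nm.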

CT DNA [7] = assay: CT DNA binding, UV spectrophotometry titration; settings: both absorptions (255 and 330 nm), CT-DNA addition
In short: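 Test compound (30 μM) in buffered methanol titrated with CT-DNA (4–200 μM). UV–visible spectra recorded 200–1100 nm in a 1 cm quartz cuvette, cell holder at 25 °C. Changes followed at the 255 nm and 330 nm absorption bands.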

[8] = test system: Crandell-Rees Feline Kidney (CRFK) cell cultures; settings: MTS assay, HHA, UDA
[9] = test system: Feline corona virus (FIPV); assay: Anti-Feline Corona Virus activity in CRFK cell cultures; format: cell-based; settings: HHA, UDA

## CCOC(=O)c1c(C)nc(NCCCCNc2ccnc3cc(Cl)ccc23)nc1-c1ccccc1[N+](=O)[O-] [Compound 5c, Ethyl 2-(4-((7-chloroquinolin-4-yl)amino)butylamino)-4-methyl-6-(2-nitrophenyl)pyrimidine-5-carboxylate]
Feline herpes virus
  EC50: > 100 µM

## CCOC(=O)c1c(C)nc(OCCCNc2ccnc3cc(Cl)ccc23)nc1-c1ccccc1 [Compound 5d, Ethyl 2-(3-((7-chloroquinolin-4-yl)amino)propoxy)-4-methyl-6-phenylpyrimidine-5-carboxylate]
Feline herpes virus
  EC50: > 100 µM

## CCN(CC)CCCC(C)Nc1ccnc2cc(Cl)ccc12 (stereo not drawn) [CQ, Chloroquine]
[1]
  IC50: 0.035 µM
[2]
  μ-oxoheme, log K ± σ: 5.58 ± 0.006
[3]; Plasmodium falciparum, DD2, read-out: Dd2 IC50
  IC50: 0.222 µM
[4]; pH 5.6 (MES buffer)
  Monomeric heme, log K ± σ: 4.65 ± 0.052
[4]; pH 7.4 (HEPES buffer)
  Monomeric heme, log K ± σ: 5.15 ± 0.176

## CCOC(=O)c1c(C)nc(NCCCCNc2ccnc3cc(Cl)ccc23)nc1-c1ccc(F)cc1 [Compound 5f, Ethyl 4-(4-fluorophenyl)-2-(4-((7-chloroquinolin-4-yl)amino)butylamino)-6-methylpyrimidine-5-carboxylate]
Feline herpes virus
  EC50: > 100 µM

## Ethyl 2-(3-((7-chloroquinolin-4-yl)amino)propylamino)-4-methylpyrimidine-5-carboxylate [Compound 5g]
[5]
  CC50: 10.3 µM

## Cc1nc(NCCCCNc2ccnc3cc(Cl)ccc23)nc(-c2ccccc2)c1C(=O)OC(C)C [Compound 5b, i-Propyl 2-(4-((7-chloroquinolin-4-yl)amino)butylamino)-4-methyl-6-phenylpyrimidine-5-carboxylate]
CT DNA [6]
  shift in emission band: 80 nm
CT DNA [7]
  bathochromic shift: ~3 nm
Feline herpes virus
  EC50: > 20 µM
[3]; CQ^R strain of P. falciparum
  fold increase in antimalarial activity than the standard CQ: 2 fold

## CCOC(=O)c1c(C)nc(NCCCCNc2ccnc3cc(Cl)ccc23)nc1-c1ccc(Cl)cc1 [Compound 5e, Ethyl 4-(4-chlorophenyl)-2-(4-((7-chloroquinolin-4-yl)amino)butylamino)-6-methylpyrimidine-5-carboxylate]
Feline herpes virus
  EC50: > 100 µM

## COC(=O)c1c(C)nc(NCCCNc2ccnc3cc(Cl)ccc23)nc1-c1ccccc1 [Compound 5a, Methyl 2-(3-((7-chloroquinolin-4-yl)amino)propylamino)-4-methyl-6-phenylpyrimidine-5-carboxylate]
Feline herpes virus
  EC50: > 20 µM

B1: UDA: reference agent in the CRFK antiviral assay, values in μg/ml; not explained in the paper (protein, UniProt P11218 24-372, looked up)
Lectin/endochitinase 1: QRCGSQGGGGTCPALWCCSIWGWCGDSEPYCGRTCENKCWSGERSDHRCGAAVGNPPCGQDRCCSVHGWCGGGNDYCSGSKCQYRCSSSVRGPRVALSGNSTANSIGNVVVTEPLFDQMFSHRKDCPSQGFYSYHSFLVAAESFPAFGTIGDVATRKREVAAFLAHISQATSGERSDVENPHAWGLCHINTTTVTENDFCTSSDWPCAAGKKYSPRGPIQLTHNFNYGLAGQAIGEDLIQNPDLVEKDPIISFKTALWFWMSQHDNKPSCHDIVLNANSAANRIPNKGVIGNIISRAFGHDDFAVRSSSIGFYKRYCDMLGVSYGHDLKYWFDNTPSSEFQRIQMRVAA
[8]
  CC50: 63.2 µg/mL
Feline herpes virus; CRFK cell cultures, HHA, UDA
  EC50 Feline herpes virus: 1.0 µg/mL
[9]
  EC50 Feline corona virus (FIPV): 1.6 µg/mL
